Test results: article PMC3667555 (Bioconjugate chemistry, 2013)

System: U87MG human glioma xenografts
Test: Biodistribution in athymic nude mice bearing U87MG glioma xenografts
Assay type: in vivo
Conditions: 1 h p.i.
Summary of the method: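 Female athymic nu/nu mice (4–5 weeks at purchase) received 5 × 10^6 U87MG cells in the shoulder flank and were used 4 weeks later (tumor 0.1–0.5 g, mice 20–25 g). Each got ~0.1 MBq HPLC-purified 99mTc radiotracer in saline by tail vein. Killed by pentobarbital overdose at 60 min p.i.; blood by heart puncture; organs washed, weighed, γ-counted; %ID/g; n = 4–6.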

[1] = tail-vein injection, without RGD2

[^99mTc(HYNIC-3P-RGD2)(tricine)(TPPTS)] [Compound 5]
Tumor/Blood: 15.36 ± 1.01
Tumor/Liver: 2.55 ± 0.36
Tumor/Lung: 1.71 ± 0.05
Tumor/Muscle: 6.58 ± 1.58
Blood uptake (tail-vein injection): 0.47 ± 0.06 %ID/g
Brain uptake (tail-vein injection): 0.17 ± 0.03 %ID/g
Eyes uptake (tail-vein injection): 1.40 ± 0.13 %ID/g
Heart uptake (tail-vein injection): 1.67 ± 0.15 %ID/g
Kidneys uptake (tail-vein injection): 12.28 ± 1.09 %ID/g
Liver uptake (tail-vein injection): 2.92 ± 0.77 %ID/g
Lungs uptake (tail-vein injection): 4.25 ± 0.63 %ID/g
Muscle uptake (tail-vein injection): 1.12 ± 0.15 %ID/g
Spleen uptake (tail-vein injection): 3.11 ± 0.18 %ID/g
Intestine uptake [1]: 9.45 ± 1.31 %ID/g
Tumor uptake [1]: 7.24 ± 0.95 %ID/g
